# ChEMBL document CHEMBL5058577, “EUbOPEN Chemogenomics Library 2 (Multiplex)” (2022)
# Test system: HEK-293T
# Test: Multiplex assay against HEK293T
# Format: toxicity, cell-based
# Settings: human
# Method in brief: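 Cells were classed with CellPathfinder machine-learning gating, first as Hoechst high-intensity objects or normal cells, then (normal cells) as healthy, pyknosed or fragmented nuclei, and finally (pyknosed cells) as mitotic or apoptotic. Staining of live cells at seeding used Hoechst33342, BioTracker Green Microtubule Cytoskeleton Dye, MitoTracker Red and Annexin V Alexa Fluor 680, with imaging on a CQ1 microscope at 37°C and 5% CO2 after compound addition. Tubulin, mitochondrial-mass and membrane-permeability phenotypes are per cents of healthy-nucleus cells.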
# [1] = 12 h, 1 µM, compound concentration 1 uM, replicate 1
# [2] = 12 h, 1 µM, compound concentration 1 uM, replicate 2
# [3] = 12 h, 10 µM, compound concentration 10 uM, replicate 1
# [4] = 12 h, 10 µM, compound concentration 10 uM, replicate 2
# [5] = 24 h, 1 µM, compound concentration 1 uM, replicate 1
# [6] = 24 h, 1 µM, compound concentration 1 uM, replicate 2
# [7] = 24 h, 10 µM, compound concentration 10 uM, replicate 1
# [8] = 24 h, 10 µM, compound concentration 10 uM, replicate 2
# [9] = 48 h, 1 µM, compound concentration 1 uM, replicate 1
# [10] = 48 h, 1 µM, compound concentration 1 uM, replicate 2
# [11] = 48 h, 10 µM, compound concentration 10 uM, replicate 1
# [12] = 48 h, 10 µM, compound concentration 10 uM, replicate 2
structure (smiles),measurement,setting,value
COc1cc2nc(N3CCN(C(=O)c4ccco4)CC3)nc(N)c2cc1OC.Cl [PRAZOSIN HYDROCHLORIDE],Population Apoptotic (%),[1],32%
same,Population Fragmented Nuclei (%),[1],10%
same,Population Healthy Nuclei (%),[1],77%
same,Population Hoechst High Intensity Objects (%),[1],6%
same,Population Membrane Permeable-Phenotype (%),[1],0%
same,Population Mitochondria Different-Phenotype (%),[1],35%
same,Population Mitotic Cells (%),[1],67%
same,Population Normal (%),[1],93%
same,Population Pyknosed Nuclei (%),[1],11%
same,Population Tubulin-Different-Phenotype (%),[1],23%
same,Total Cell Count,[1],448
same,Population Apoptotic (%),[2],56%
same,Population Fragmented Nuclei (%),[2],6%
same,Population Mitochondria Different-Phenotype (%),[2],66%
same,Population Mitotic Cells (%),[2],43%
same,Population Pyknosed Nuclei (%),[2],16%
same,Population Tubulin-Different-Phenotype (%),[2],22%
same,Total Cell Count,[2],290
same,Population Apoptotic (%),[3],38%
same,Population Fragmented Nuclei (%),[3],9%
same,Population Healthy Nuclei (%),[3],75%
same,Population Hoechst High Intensity Objects (%),[3],10%
same,Population Membrane Permeable-Phenotype (%),[3],0%
same,Population Mitochondria Different-Phenotype (%),[3],62%
same,Population Mitotic Cells (%),[3],61%
same,Population Normal (%),[3],89%
same,Population Pyknosed Nuclei (%),[3],14%
same,Population Tubulin-Different-Phenotype (%),[3],45%
same,Total Cell Count,[3],348
same,Population Apoptotic (%),[4],55%
same,Population Fragmented Nuclei (%),[4],5%
same,Population Healthy Nuclei (%),[4],77%
same,Population Hoechst High Intensity Objects (%),[4],9%
same,Population Mitochondria Different-Phenotype (%),[4],61%
same,Population Mitotic Cells (%),[4],44%
same,Population Normal (%),[4],90%
same,Population Pyknosed Nuclei (%),[4],16%
same,Population Tubulin-Different-Phenotype (%),[4],25%
same,Total Cell Count,[4],404
same,Population Apoptotic (%),[5],38%
same,Population Fragmented Nuclei (%),[5],9%
same,Population Healthy Nuclei (%),[5],82%
same,Population Hoechst High Intensity Objects (%),[5],3%
same,Population Membrane Permeable-Phenotype (%),[5],0%
same,Population Mitochondria Different-Phenotype (%),[5],25%
same,Population Mitotic Cells (%),[5],61%
same,Population Normal (%),[5],96%
same,Population Pyknosed Nuclei (%),[5],7%
same,Population Tubulin-Different-Phenotype (%),[5],10%
same,Total Cell Count,[5],660
same,Population Apoptotic (%),[6],51%
same,Population Healthy Nuclei (%),[6],80%
same,Population Hoechst High Intensity Objects (%),[6],5%
same,Population Mitochondria Different-Phenotype (%),[6],45%
same,Population Mitotic Cells (%),[6],48%
same,Population Normal (%),[6],94%
same,Population Pyknosed Nuclei (%),[6],10%
same,Population Tubulin-Different-Phenotype (%),[6],16%
same,Total Cell Count,[6],364
same,Population Apoptotic (%),[7],50%
same,Population Fragmented Nuclei (%),[7],12%
same,Population Healthy Nuclei (%),[7],77%
same,Population Hoechst High Intensity Objects (%),[7],5%
same,Population Membrane Permeable-Phenotype (%),[7],0%
same,Population Mitochondria Different-Phenotype (%),[7],40%
same,Population Mitotic Cells (%),[7],50%
same,Population Normal (%),[7],94%
same,Population Pyknosed Nuclei (%),[7],9%
same,Population Tubulin-Different-Phenotype (%),[7],32%
same,Total Cell Count,[7],463
same,Population Apoptotic (%),[8],54%
same,Population Fragmented Nuclei (%),[8],11%
same,Population Healthy Nuclei (%),[8],78%
same,Population Membrane Permeable-Phenotype (%),[8],1%
same,Population Mitochondria Different-Phenotype (%),[8],42%
same,Population Mitotic Cells (%),[8],45%
same,Population Pyknosed Nuclei (%),[8],10%
same,Population Tubulin-Different-Phenotype (%),[8],20%
same,Total Cell Count,[8],534
same,Population Apoptotic (%),[9],36%
same,Population Fragmented Nuclei (%),[9],17%
same,Population Healthy Nuclei (%),[9],76%
same,Population Hoechst High Intensity Objects (%),[9],1%
same,Population Membrane Permeable-Phenotype (%),[9],1%
same,Population Mitochondria Different-Phenotype (%),[9],16%
same,Population Mitotic Cells (%),[9],63%
same,Population Normal (%),[9],98%
same,Population Pyknosed Nuclei (%),[9],5%
same,Population Tubulin-Different-Phenotype (%),[9],8%
same,Total Cell Count,[9],1114
same,Population Apoptotic (%),[10],38%
same,Population Fragmented Nuclei (%),[10],16%
same,Population Hoechst High Intensity Objects (%),[10],2%
same,Population Membrane Permeable-Phenotype (%),[10],0%
same,Population Mitochondria Different-Phenotype (%),[10],23%
same,Population Mitotic Cells (%),[10],61%
same,Population Normal (%),[10],97%
same,Population Pyknosed Nuclei (%),[10],6%
same,Population Tubulin-Different-Phenotype (%),[10],9%
same,Total Cell Count,[10],636
same,Population Apoptotic (%),[11],33%
same,Population Fragmented Nuclei (%),[11],17%
same,Population Healthy Nuclei (%),[11],75%
same,Population Hoechst High Intensity Objects (%),[11],4%
same,Population Membrane Permeable-Phenotype (%),[11],2%
same,Population Mitochondria Different-Phenotype (%),[11],32%
same,Population Mitotic Cells (%),[11],66%
same,Population Normal (%),[11],95%
same,Population Pyknosed Nuclei (%),[11],7%
same,Population Tubulin-Different-Phenotype (%),[11],17%
same,Total Cell Count,[11],693
same,Population Apoptotic (%),[12],23%
same,Population Fragmented Nuclei (%),[12],14%
same,Population Healthy Nuclei (%),[12],78%
same,Population Membrane Permeable-Phenotype (%),[12],1%
same,Population Mitochondria Different-Phenotype (%),[12],21%
same,Population Mitotic Cells (%),[12],76%
same,Population Tubulin-Different-Phenotype (%),[12],11%
same,Total Cell Count,[12],778
CN1CCN2c3ccccc3Cc3ccccc3C2C1.Cl (stereo not drawn) [MIANSERIN HYDROCHLORIDE],Population Apoptotic (%),[1],23%
same,Population Fragmented Nuclei (%),[1],5%
same,Population Healthy Nuclei (%),[1],79%
same,Population Hoechst High Intensity Objects (%),[1],5%
same,Population Membrane Permeable-Phenotype (%),[1],0%
same,Population Mitochondria Different-Phenotype (%),[1],36%
same,Population Mitotic Cells (%),[1],76%
same,Population Normal (%),[1],94%
same,Population Pyknosed Nuclei (%),[1],14%
same,Population Tubulin-Different-Phenotype (%),[1],21%
same,Total Cell Count,[1],338
same,Population Apoptotic (%),[2],46%
same,Population Fragmented Nuclei (%),[2],7%
same,Population Healthy Nuclei (%),[2],77%
same,Population Hoechst High Intensity Objects (%),[2],10%
same,Population Mitochondria Different-Phenotype (%),[2],63%
same,Population Mitotic Cells (%),[2],53%
same,Population Normal (%),[2],89%
same,Population Tubulin-Different-Phenotype (%),[2],17%
same,Total Cell Count,[2],376
same,Population Apoptotic (%),[3],34%
same,Population Fragmented Nuclei (%),[3],5%
same,Population Healthy Nuclei (%),[3],81%
same,Population Hoechst High Intensity Objects (%),[3],9%
same,Population Membrane Permeable-Phenotype (%),[3],1%
same,Population Mitochondria Different-Phenotype (%),[3],45%
same,Population Mitotic Cells (%),[3],65%
same,Population Normal (%),[3],90%
same,Population Pyknosed Nuclei (%),[3],13%
same,Population Tubulin-Different-Phenotype (%),[3],40%
same,Total Cell Count,[3],410
same,Population Apoptotic (%),[4],42%
same,Population Healthy Nuclei (%),[4],85%
same,Population Hoechst High Intensity Objects (%),[4],4%
same,Population Membrane Permeable-Phenotype (%),[4],0%
same,Population Mitochondria Different-Phenotype (%),[4],53%
same,Population Mitotic Cells (%),[4],57%
same,Population Normal (%),[4],95%
same,Population Pyknosed Nuclei (%),[4],8%
same,Population Tubulin-Different-Phenotype (%),[4],28%
same,Total Cell Count,[4],491
same,Population Apoptotic (%),[5],22%
same,Population Fragmented Nuclei (%),[5],9%
same,Population Healthy Nuclei (%),[5],80%
same,Population Hoechst High Intensity Objects (%),[5],1%
same,Population Membrane Permeable-Phenotype (%),[5],0%
same,Population Mitochondria Different-Phenotype (%),[5],21%
same,Population Mitotic Cells (%),[5],77%
same,Population Normal (%),[5],98%
same,Population Pyknosed Nuclei (%),[5],10%
same,Population Tubulin-Different-Phenotype (%),[5],14%
same,Total Cell Count,[5],479
same,Population Apoptotic (%),[6],26%
same,Population Fragmented Nuclei (%),[6],10%
same,Population Hoechst High Intensity Objects (%),[6],8%
same,Population Mitochondria Different-Phenotype (%),[6],37%
same,Population Mitotic Cells (%),[6],73%
same,Population Normal (%),[6],91%
same,Population Pyknosed Nuclei (%),[6],9%
same,Population Tubulin-Different-Phenotype (%),[6],16%
same,Total Cell Count,[6],486
same,Population Apoptotic (%),[7],24%
same,Population Fragmented Nuclei (%),[7],8%
same,Population Healthy Nuclei (%),[7],77%
same,Population Hoechst High Intensity Objects (%),[7],5%
same,Population Membrane Permeable-Phenotype (%),[7],0%
same,Population Mitochondria Different-Phenotype (%),[7],31%
same,Population Mitotic Cells (%),[7],75%
same,Population Normal (%),[7],94%
same,Population Pyknosed Nuclei (%),[7],14%
same,Population Tubulin-Different-Phenotype (%),[7],34%
same,Total Cell Count,[7],486
same,Population Apoptotic (%),[8],32%
same,Population Fragmented Nuclei (%),[8],5%
same,Population Healthy Nuclei (%),[8],84%
same,Population Hoechst High Intensity Objects (%),[8],3%
same,Population Mitochondria Different-Phenotype (%),[8],36%
same,Population Mitotic Cells (%),[8],67%
same,Population Normal (%),[8],96%
same,Population Pyknosed Nuclei (%),[8],10%
same,Population Tubulin-Different-Phenotype (%),[8],21%
same,Total Cell Count,[8],612
same,Population Apoptotic (%),[9],13%
same,Population Fragmented Nuclei (%),[9],15%
same,Population Healthy Nuclei (%),[9],77%
same,Population Hoechst High Intensity Objects (%),[9],1%
same,Population Membrane Permeable-Phenotype (%),[9],1%
same,Population Mitochondria Different-Phenotype (%),[9],15%
same,Population Mitotic Cells (%),[9],86%
same,Population Normal (%),[9],98%
same,Population Pyknosed Nuclei (%),[9],6%
same,Population Tubulin-Different-Phenotype (%),[9],9%
same,Total Cell Count,[9],812
same,Population Apoptotic (%),[10],37%
same,Population Fragmented Nuclei (%),[10],16%
same,Population Healthy Nuclei (%),[10],78%
same,Population Hoechst High Intensity Objects (%),[10],3%
same,Population Membrane Permeable-Phenotype (%),[10],0%
same,Population Mitochondria Different-Phenotype (%),[10],18%
same,Population Mitotic Cells (%),[10],62%
same,Population Normal (%),[10],96%
same,Population Pyknosed Nuclei (%),[10],4%
same,Total Cell Count,[10],761
same,Population Apoptotic (%),[11],24%
same,Population Fragmented Nuclei (%),[11],14%
same,Population Healthy Nuclei (%),[11],76%
same,Population Hoechst High Intensity Objects (%),[11],2%
same,Population Membrane Permeable-Phenotype (%),[11],0%
same,Population Mitochondria Different-Phenotype (%),[11],18%
same,Population Mitotic Cells (%),[11],75%
same,Population Normal (%),[11],97%
same,Population Pyknosed Nuclei (%),[11],8%
same,Population Tubulin-Different-Phenotype (%),[11],17%
same,Total Cell Count,[11],702
same,Population Apoptotic (%),[12],35%
same,Population Healthy Nuclei (%),[12],79%
same,Population Hoechst High Intensity Objects (%),[12],1%
same,Population Membrane Permeable-Phenotype (%),[12],1%
same,Population Mitochondria Different-Phenotype (%),[12],14%
same,Population Mitotic Cells (%),[12],64%
same,Population Normal (%),[12],98%
same,Population Pyknosed Nuclei (%),[12],6%
same,Population Tubulin-Different-Phenotype (%),[12],11%
same,Total Cell Count,[12],860
